The values below come from publication PMC6893910 (ACS chemical biology, 2019).

Data set [1] deals with acetylation level of histone H3. Kind of data set: Acetyl-histone H3 immunoblot in HEK 293T cells. It is filed as cell-based. The conditions noted are these: 6 hrs. The procedure, abridged:
(§1)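 HEK 293T cells were treated with test compound for 6 hrs. Acetyl-α-tubulin (K40) and acetyl-histone H3 were both detected by immunoblot of the treated cells.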

For data set [2], the system named is acetylation level of α-tubulin. Briefly: Acetyl-α-tubulin. The data set is classed as cell-based. The conditions noted are these: HEK 293T cells, 6 hrs. The procedure, abridged: as §1
The target in data set [3] is T1, HDAC11 (Homo sapiens, UniProt Q96DB2).
T1 sequence (Q96DB2 1-347): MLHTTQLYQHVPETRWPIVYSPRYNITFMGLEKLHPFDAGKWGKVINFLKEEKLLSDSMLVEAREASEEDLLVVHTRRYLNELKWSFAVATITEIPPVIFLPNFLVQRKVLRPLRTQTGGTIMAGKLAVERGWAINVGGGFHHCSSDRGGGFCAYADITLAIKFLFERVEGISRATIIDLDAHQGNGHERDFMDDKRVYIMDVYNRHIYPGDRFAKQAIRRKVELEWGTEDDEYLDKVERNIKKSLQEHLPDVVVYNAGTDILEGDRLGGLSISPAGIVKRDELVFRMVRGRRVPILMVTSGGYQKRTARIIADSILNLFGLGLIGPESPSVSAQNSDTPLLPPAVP
Kind of data set: HPLC-based HDAC11 assay with myristoyl-H3K9 peptide. The data set is classed as biochemical.

A further data set addresses SIRT6 (Homo sapiens, UniProt Q8N6T7). Briefly: In vitro selectivity assay with acyl-H3K9 peptide, SIRT6. The data set is classed as biochemical. The conditions noted are these: at 100 μM.
Another data set addresses T2, SIRT1 (Homo sapiens, UniProt Q96EB6).
T2 sequence (Q96EB6 1-747): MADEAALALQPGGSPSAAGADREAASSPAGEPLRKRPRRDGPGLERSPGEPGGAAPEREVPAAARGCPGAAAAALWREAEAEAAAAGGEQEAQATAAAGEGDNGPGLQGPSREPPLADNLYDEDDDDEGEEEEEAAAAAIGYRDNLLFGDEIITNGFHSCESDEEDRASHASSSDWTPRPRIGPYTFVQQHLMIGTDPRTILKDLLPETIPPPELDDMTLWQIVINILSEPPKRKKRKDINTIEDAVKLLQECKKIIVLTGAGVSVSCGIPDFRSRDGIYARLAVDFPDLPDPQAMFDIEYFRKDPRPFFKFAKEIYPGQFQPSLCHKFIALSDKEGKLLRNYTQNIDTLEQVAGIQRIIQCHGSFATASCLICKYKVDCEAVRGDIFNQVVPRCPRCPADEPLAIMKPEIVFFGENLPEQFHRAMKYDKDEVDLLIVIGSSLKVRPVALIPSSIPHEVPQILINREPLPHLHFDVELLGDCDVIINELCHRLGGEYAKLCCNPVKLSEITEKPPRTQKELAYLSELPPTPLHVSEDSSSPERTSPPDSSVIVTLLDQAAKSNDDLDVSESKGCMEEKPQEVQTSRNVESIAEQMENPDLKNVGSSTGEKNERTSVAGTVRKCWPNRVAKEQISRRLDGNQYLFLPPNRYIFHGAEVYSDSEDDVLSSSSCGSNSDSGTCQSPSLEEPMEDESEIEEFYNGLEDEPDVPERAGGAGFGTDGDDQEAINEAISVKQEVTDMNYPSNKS
Kind of data set: In vitro selectivity assay with acyl-H3K9 peptide, SIRT1. It is filed as biochemical. The conditions noted are these: at 100 μM.

A short description of data set [4]: LC-MS based detection of compound in cell lysate. The data set is classed as in vitro ADME. The conditions noted are these: LC-MS based assay.
A further data set addresses T3, HDAC8 (Homo sapiens, UniProt Q9BY41).
T3 sequence (Q9BY41 1-377): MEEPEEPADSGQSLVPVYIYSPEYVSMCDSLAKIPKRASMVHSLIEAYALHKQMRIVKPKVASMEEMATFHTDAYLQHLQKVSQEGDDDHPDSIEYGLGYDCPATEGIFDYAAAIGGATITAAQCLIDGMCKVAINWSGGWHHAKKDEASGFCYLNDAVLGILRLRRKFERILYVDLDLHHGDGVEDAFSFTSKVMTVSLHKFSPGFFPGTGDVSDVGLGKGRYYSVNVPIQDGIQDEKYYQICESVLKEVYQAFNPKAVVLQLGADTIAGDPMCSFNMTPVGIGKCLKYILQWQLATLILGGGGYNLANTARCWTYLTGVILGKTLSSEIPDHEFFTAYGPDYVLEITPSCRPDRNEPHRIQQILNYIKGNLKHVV
Briefly: In vitro selectivity assay with acyl-H3K9 peptide, HDAC8. It is filed as biochemical. The conditions noted are these: at 100 μM.

Data set [5] has as its target T1, HDAC11. Briefly: HDAC11 demyristoylation of myristoyl-SHMT2 peptide in vitro. The data set is classed as biochemical. The conditions noted are these: read-out: IC50 against HDAC11; myristoyl-SHMT2 peptide substrate.
A further data set has as its target HDAC1 (Homo sapiens, UniProt Q13547). Briefly: In vitro selectivity assay with acyl-H3K9 peptide, HDAC1. The conditions noted are these: at 100 μM. The data set is classed as biochemical.
In another data set the target is HDAC4 (Homo sapiens, UniProt P56524). Kind of data set: In vitro selectivity assay with acyl-H3K9 peptide, HDAC4. The conditions noted are these: at 100 μM. It is filed as biochemical.
In a further data set the target is T4, SIRT2 (Homo sapiens, UniProt Q8IXJ6).
T4 sequence (Q8IXJ6 1-389): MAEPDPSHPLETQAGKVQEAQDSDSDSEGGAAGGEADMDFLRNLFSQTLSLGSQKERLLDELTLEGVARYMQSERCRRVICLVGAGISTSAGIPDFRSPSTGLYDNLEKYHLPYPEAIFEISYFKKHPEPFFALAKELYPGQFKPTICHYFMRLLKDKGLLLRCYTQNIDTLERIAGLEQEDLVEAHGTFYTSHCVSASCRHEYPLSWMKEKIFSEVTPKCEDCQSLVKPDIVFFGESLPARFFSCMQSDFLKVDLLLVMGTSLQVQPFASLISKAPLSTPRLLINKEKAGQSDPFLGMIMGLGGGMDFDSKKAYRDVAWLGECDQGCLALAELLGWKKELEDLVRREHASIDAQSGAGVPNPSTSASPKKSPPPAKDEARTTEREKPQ
Briefly: In vitro selectivity assay with acyl-H3K9 peptide, SIRT2. It is filed as biochemical. The conditions noted are these: at 100 μM.

The target in the next data set is T5, SIRT3 (Homo sapiens, UniProt Q9NTG7).
T5 sequence (Q9NTG7 1-399): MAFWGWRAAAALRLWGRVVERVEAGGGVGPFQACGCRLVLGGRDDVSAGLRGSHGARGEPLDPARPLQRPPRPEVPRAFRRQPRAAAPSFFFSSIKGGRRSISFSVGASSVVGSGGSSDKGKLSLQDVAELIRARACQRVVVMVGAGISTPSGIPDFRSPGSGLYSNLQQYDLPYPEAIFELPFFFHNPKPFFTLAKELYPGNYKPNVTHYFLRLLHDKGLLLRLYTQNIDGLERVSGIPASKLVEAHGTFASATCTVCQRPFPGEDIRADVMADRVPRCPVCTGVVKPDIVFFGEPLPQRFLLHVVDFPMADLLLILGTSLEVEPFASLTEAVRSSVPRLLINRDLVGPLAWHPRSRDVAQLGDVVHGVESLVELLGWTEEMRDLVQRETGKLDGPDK
Kind of data set: In vitro selectivity assay with acyl-H3K9 peptide, SIRT3. It is filed as biochemical. The conditions noted are these: at 100 μM.

Setting [6] is: myristoyl-H3K9 peptide substrate, HPLC assay.

The structures appear in SMILES notation. “Also recorded” adds a separate entry of the source.

SIRT6, sequence (Q8N6T7 whole entry, species assumed): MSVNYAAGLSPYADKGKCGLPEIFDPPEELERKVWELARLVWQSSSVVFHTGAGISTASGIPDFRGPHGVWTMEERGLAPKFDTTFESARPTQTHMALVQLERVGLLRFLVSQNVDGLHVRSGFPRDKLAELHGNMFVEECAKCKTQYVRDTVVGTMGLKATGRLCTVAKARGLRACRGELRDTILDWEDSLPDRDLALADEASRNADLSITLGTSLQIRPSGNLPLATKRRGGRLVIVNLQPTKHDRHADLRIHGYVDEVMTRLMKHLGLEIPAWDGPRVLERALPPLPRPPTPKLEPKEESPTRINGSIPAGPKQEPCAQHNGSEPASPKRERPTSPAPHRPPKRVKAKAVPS
HDAC4, sequence (P56524 whole entry, species assumed): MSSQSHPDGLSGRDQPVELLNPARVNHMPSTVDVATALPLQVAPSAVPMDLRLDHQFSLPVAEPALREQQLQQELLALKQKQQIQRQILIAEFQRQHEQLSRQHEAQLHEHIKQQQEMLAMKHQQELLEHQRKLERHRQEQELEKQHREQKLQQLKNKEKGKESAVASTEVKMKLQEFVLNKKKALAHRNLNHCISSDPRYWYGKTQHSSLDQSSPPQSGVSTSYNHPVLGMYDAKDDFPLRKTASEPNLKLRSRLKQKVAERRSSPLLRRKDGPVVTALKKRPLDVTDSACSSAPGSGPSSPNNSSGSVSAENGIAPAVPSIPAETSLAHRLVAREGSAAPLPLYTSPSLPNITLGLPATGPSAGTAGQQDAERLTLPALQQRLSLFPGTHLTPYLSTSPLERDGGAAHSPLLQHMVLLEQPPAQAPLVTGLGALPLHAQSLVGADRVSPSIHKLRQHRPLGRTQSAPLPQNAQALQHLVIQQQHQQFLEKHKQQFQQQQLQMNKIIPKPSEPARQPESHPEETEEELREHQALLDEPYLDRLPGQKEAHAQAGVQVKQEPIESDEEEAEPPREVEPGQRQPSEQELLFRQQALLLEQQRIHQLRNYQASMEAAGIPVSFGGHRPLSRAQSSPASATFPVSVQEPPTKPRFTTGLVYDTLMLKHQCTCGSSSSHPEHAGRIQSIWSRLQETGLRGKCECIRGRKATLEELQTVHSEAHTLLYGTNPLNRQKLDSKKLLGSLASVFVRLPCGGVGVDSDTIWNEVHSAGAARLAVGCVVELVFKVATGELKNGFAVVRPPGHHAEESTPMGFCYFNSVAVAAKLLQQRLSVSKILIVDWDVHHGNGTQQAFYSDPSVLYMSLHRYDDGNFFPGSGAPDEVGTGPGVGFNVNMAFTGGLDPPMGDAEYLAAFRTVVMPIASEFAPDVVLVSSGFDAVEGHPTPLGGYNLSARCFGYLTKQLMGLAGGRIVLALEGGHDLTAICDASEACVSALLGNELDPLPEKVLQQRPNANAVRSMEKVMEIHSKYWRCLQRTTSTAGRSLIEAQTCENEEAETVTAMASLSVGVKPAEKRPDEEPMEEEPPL
HDAC1, sequence (Q13547 whole entry, species assumed): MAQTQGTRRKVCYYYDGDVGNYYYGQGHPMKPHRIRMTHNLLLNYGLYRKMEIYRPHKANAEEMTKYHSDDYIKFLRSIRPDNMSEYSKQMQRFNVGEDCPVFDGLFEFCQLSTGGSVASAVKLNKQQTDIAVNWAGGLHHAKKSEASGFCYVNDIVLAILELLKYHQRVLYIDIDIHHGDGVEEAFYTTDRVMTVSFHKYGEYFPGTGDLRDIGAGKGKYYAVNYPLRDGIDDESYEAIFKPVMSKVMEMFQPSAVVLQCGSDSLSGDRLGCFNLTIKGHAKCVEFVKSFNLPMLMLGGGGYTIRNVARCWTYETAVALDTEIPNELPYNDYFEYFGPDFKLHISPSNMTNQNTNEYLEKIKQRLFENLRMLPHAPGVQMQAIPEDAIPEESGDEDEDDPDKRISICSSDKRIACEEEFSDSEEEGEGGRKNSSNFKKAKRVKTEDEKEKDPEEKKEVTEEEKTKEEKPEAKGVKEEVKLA

Consider `CC1(C)c2cccc(C(=O)NO)c2CN1c1cnc(C(F)(F)F)cn1` [FT895], for which, in data set [1] (up to 50 μM), the “acetylation level of histone H3” value is listed as “did not affect”. In addition, in data set [2] (up to 50 μM), the “acetylation level of α-tubulin” value is listed as “did not affect”.

With `O=C(CCCCCCC(=O)Nc1ccccc1)NO` [SAHA, Vorinostat], the “HDAC11 inhibition (in words)” value at HDAC11 [3] (setting [6]) is given as “Neither SAHA or UF010 could inhibit HDAC11”. Moreover, the “acetylation level of histone H3” value in data set [1] (at 1 μM) is given as “significantly increased”. Moreover, the “acetylation level of α-tubulin” value in data set [2] (at 1 μM) is reported as “significantly increased”.

For the molecule `CCCCCCCCCCCCCCCCNNC(=O)c1cccs1` [SIS17], the IC50 (commonly the concentration needed to halve the response being measured) on HDAC11 [3] (read-out: IC50 against HDAC11, myristoyl-H3K9 peptide substrate, HPLC assay) worked out at 830 nM; at HDAC11 [5], 270 nM. For the same molecule, the SIRT6 inhibition result on SIRT6 was “did not show significant inhibition”. Moreover, the “acetylation level of histone H3” value in [1] (up to 50 μM) is on record as “did not affect”. Also, on SIRT1, the SIRT1 inhibition result is “did not show significant inhibition”. Moreover, in data set [4], the “detection of compound in cell lysate” value is “could readily detect”. Moreover, the HDAC8 inhibition result at HDAC8 was “did not show significant inhibition”. On HDAC1, the HDAC1 inhibition result is given as “did not show significant inhibition”. Also, at HDAC4, the HDAC4 inhibition result was “did not show significant inhibition”. On SIRT2, the SIRT2 inhibition entry was “did not show significant inhibition”. In addition, the SIRT3 inhibition entry at SIRT3 is reported as “did not show significant inhibition”. In addition, the “acetylation level of α-tubulin” value in data set [2] (up to 50 μM) was “did not affect”.

As for `CCCCNNC(=O)c1ccc(Br)cc1` [UF010], the “HDAC11 inhibition (in words)” value at HDAC11 [3] (setting [6]) is given as “Neither SAHA or UF010 could inhibit HDAC11; also recorded: did not inhibit HDAC11”.

Consider `CCCCCCCCCCCCCCCC(=O)O` [palmitic acid], for which the HDAC11 inhibition result on HDAC11 [3] (at 10 μM) is “no inhibition”.
